AI-2 QS modul – modulators of Vibrio harveyi AI-2 quorum sensing system; AID 2094; Vibrio harveyi JMH597 AI-2 luminescence/OD600 ratio, 9 h; hits give low values; strain lacks LuxN and CqsS sensors; 0 = neutral-control median; activity change, % at 7.5 µM; 300,000 compounds, 0.4% hits; in the data active means activity change below about -75%, passing the limit was not always enough; inconclusive means no clear call, values can overlap the other calls;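 further: luminescence divided by OD600 gain over 9 h not by final OD600 alone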
ARNT TACC3 PPI – ARNT/TACC3 interaction disruption; Q9Y6A5; AlphaScreen His-ARNT PAS-B/GST-TACC3 binding, luminescence; TACC3 fragment carries E629A point mutation; inhibition, % at 9.99 µM; 390,000 compounds, 0.66% hits; AID 623870;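 active means mean inhibition of replicates at least 50% and at least half of replicates each reaching 50%; inconclusive means half or more replicates reach 50% but mean below 50%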
T cruzi inh – blocks replication of Trypanosoma cruzi. T. cruzi beta-gal in NIH3T3, luminescence, 90 h. inhibition, % (test concentration not listed). AID 1885. 300,000 compounds, 1.4% hits;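 active means mean inhibition across valid replicates above about 55%, limit read from the data; inconclusive means mean below that limit but half or more replicates reach it; inactive means mean below it, under half of replicates reach it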;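 further: signal also drops with host cell toxicity which is not excluded here; higher percent means less beta-gal luminescence so fewer parasites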
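Assay system: NIH/3T3 host cells with β-galactosidase reporter T. cruzi; input: 5,000 host fibroblasts per well; compound: single 50 nL compound addition per well in DMSO; timing: ≥90 h infection period, 3 h prior cell attachment; measured by: GalScreen β-gal luminescence, detergent lysis, 60 min; evaluation: percent inhibition of parasite-derived β-gal signal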
HIF activator – HIF pathway transcriptional activation; U2OS HRE-luciferase reporter, luminescence; normalized: DMSO 0%, desferrioxamine 100%; 300,000 compounds, 0.32% hits; activation, % at 7.5 µM (by protocol);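 active means mean activation of at least 10% of the iron chelator positive control signal, with at least half of replicates also reaching 10%; inconclusive means mean and replicate majority disagree about reaching 10%; inactive means mean and most replicates under 10%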
Of the large screens only hits and unclear results are named; the others gave an inactive call. An excerpt weighted towards active compounds, which were near 2% of everything screened.

CN(C)C(=O)C[C@H]1C[C@H]2c3cc(NC(=O)Nc4ccccc4)ccc3O[C@H]2[C@@H](CO)O1	none (no result: AI-2 QS modul, T cruzi inh, HIF activator)
COc1cc(C)nc(NCc2ccccc2)n1	none
Cc1noc(C)c1S(=O)(=O)Nc1ccc2c(c1)CC(=O)N([C@@H](C)CO)C[C@@H](C)[C@H](CN(C)Cc1ccc(C(=O)O)cc1)O2	none (no result: AI-2 QS modul, T cruzi inh, HIF activator)
CN(c1ccccc1)c1nc(N)c([N+](=O)[O-])c(Nc2ccccc2F)n1	none
Cc1ccc(CSc2nnc(-c3ccncc3)n2C)cc1	none
Cc1c(N=NC2=C(O)CC(C)(C)CC2=O)c(=O)n(-c2ccccc2)n1C	ARNT TACC3 PPI 61
c1ccc(CCc2ccncc2)cc1	T cruzi inh 56
C[C@H](CO)N1C[C@H](C)[C@@H](CN(C)C(=O)Cc2ccccn2)Oc2ncc(C#CC3CCCCC3)cc2C1=O	none (no result: AI-2 QS modul, T cruzi inh, HIF activator)
Cc1ccccc1OCC(=O)N/N=C/c1cccc2cccnc12	ARNT TACC3 PPI 65
O=C(c1ccc([N+](=O)[O-])cc1[N+](=O)[O-])N1CCc2ccccc21	T cruzi inh 58
COc1ccc(NC(=O)N(C)C[C@H]2OCCCC[C@@H](C)Oc3ccc(NS(=O)(=O)c4ccc(Cl)cc4)cc3C(=O)N([C@H](C)CO)C[C@@H]2C)cc1	none (no result: AI-2 QS modul, T cruzi inh, HIF activator)
Cc1ccccc1CN(C)CC(=O)Nc1ccccc1Oc1ccccc1	none
C[C@@H]1CN([C@@H](C)CO)C(=O)c2cc(C#CCc3ccccc3)cnc2O[C@@H]1CN(C)Cc1cccnc1	none (no result: AI-2 QS modul, T cruzi inh, HIF activator)
C[C@@H]1CCCCO[C@@H](CN(C)C(=O)C2CCCCC2)[C@H](C)CN([C@@H](C)CO)C(=O)c2cc(NC(=O)Nc3ccccc3)ccc2O1	none (no result: AI-2 QS modul, T cruzi inh, HIF activator)
O=C(Nc1ccccc1)N1CCCCN2[C@@H](CO)[C@H](c3ccc(C#Cc4ccccn4)cc3)[C@@H]2C1	none (no result: AI-2 QS modul, T cruzi inh, HIF activator)
Cc1nc2ccccc2c(=O)n1/N=C/c1ccc2ccccc2c1O	HIF activator 11
CN(C)CC(=O)Nc1ccc2c(c1)[C@@H]1C[C@@H](CC(=O)NCc3cc(F)ccc3F)O[C@@H](CO)[C@@H]1O2	none (no result: AI-2 QS modul, T cruzi inh, HIF activator)
COc1ccc(-c2nnc(N3CCCCC3)c3ccccc23)cc1	none
C[C@@H]1CN([C@@H](C)CO)S(=O)(=O)c2ccc(C3=CCCC3)cc2O[C@H]1CN(C)Cc1cccc(C(=O)O)c1	none (no result: AI-2 QS modul, T cruzi inh, HIF activator)
Nc1nc(N)nc(-c2ccccn2)n1	ARNT TACC3 PPI 64
COc1cccc(NC(=O)N2C[C@@H](O)COC[C@H]3O[C@H](CC(=O)NCCCN4CCOCC4)CC[C@@H]32)c1	none (no result: AI-2 QS modul, T cruzi inh, HIF activator)
C[C@H](CO)N1C[C@H](C)[C@H](CN(C)S(=O)(=O)c2cccc(F)c2)Oc2ncccc2C1=O	none (no result: AI-2 QS modul, T cruzi inh, HIF activator)
COc1ccc(NC(=O)Nc2ccc3c(c2)C(=O)N([C@H](C)CO)C[C@@H](C)[C@H](CN(C)C(=O)CCCN(C)C)OCCCC[C@@H](C)O3)cc1	none (no result: AI-2 QS modul, T cruzi inh, HIF activator)
Cc1ccc(-n2nc3c(=O)n(CC(=O)NCc4ccccc4)nc(C)c3c2C)cc1	HIF activator 89
Cc1cc(=O)[nH]c(NN=Cc2c(Cl)cccc2Cl)n1	none (no result: AI-2 QS modul, T cruzi inh, HIF activator)
O=C(NN=Cc1ccccc1O)C1CC1	ARNT TACC3 PPI 39 (no result: AI-2 QS modul, T cruzi inh, HIF activator)
Cc1ccn2c(=O)nc(SCC(=O)N3N=C(c4cccs4)CC3c3ccc(F)cc3)nc2c1 (centres undefined)	T cruzi inh 59
Cc1ccc(Cl)cc1N1CCN(Cc2cc3c(cc2O)CCC3)CC1	T cruzi inh 58
CN(CC(=O)Nc1ccc(S(=O)(=O)N2CCCC2)cc1)Cc1ccc(Cl)cc1	T cruzi inh 57
Cn1nc(-c2ccc(Cl)cc2)nc2c(=O)n(C)c(=O)nc1-2	AI-2 QS modul -77, T cruzi inh 56
COc1ccc(C2C(Oc3ccccc3)C(=O)N2c2ccc(C)c(C)c2)cc1OC (centres undefined)	none
CCOC(=O)c1c(NC(=O)CSc2nnnn2-c2ccccc2OCC)sc2c1CC(C)(C)NC2(C)C	T cruzi inh 57
O=C(O)c1ccc(/C=N\Nc2ccccn2)cc1	none
COc1ccccc1S(=O)(=O)N[C@H]1C=C[C@@H](CC(=O)NCc2cc(F)cc(F)c2)O[C@@H]1CO	none (no result: AI-2 QS modul, T cruzi inh, HIF activator)
Clc1ccc(-c2csc(Nc3cccnc3)n2)cc1	T cruzi inh 58
CN(C)CCCNC(=O)C[C@@H]1C=C[C@H](NS(=O)(=O)c2ccc(F)cc2)[C@H](CO)O1	none (no result: AI-2 QS modul, T cruzi inh, HIF activator)
O=C(CSc1nnc(-c2cccnc2)o1)Nc1nccs1	ARNT TACC3 PPI 50.3
CC(C)C(=O)NC(NC(=S)Nc1cccc2cccnc12)C(Cl)(Cl)Cl (centres undefined)	none
Cc1cc(C)nc(N/N=C/C2=C(O)CC(c3ccc(F)cc3)CC2=O)n1 (centres undefined)	HIF activator 22 (no result: ARNT TACC3 PPI)
Cc1cccc(CN2CCN(CCCc3ccccc3)CC2)c1	T cruzi inh 63 (no result: ARNT TACC3 PPI)
C[C@@H]1CCCCO[C@@H](CN(C)C(=O)Nc2ccc(C(F)(F)F)cc2)[C@H](C)CN([C@@H](C)CO)C(=O)c2cc(NS(=O)(=O)c3ccccc3)ccc2O1	none (no result: AI-2 QS modul, T cruzi inh, HIF activator)
C/C(N)=C(/C#N)C(=O)CSc1cc(C)c2cc(C)cc(C)c2n1	T cruzi inh 62
CCOC(=O)CN(C(=O)COc1nc(C)cc(C)c1C#N)c1cccc(Cl)c1	HIF activator 25
Cc1c(C(=O)Nc2ccc(S(=O)(=O)N(C)C3CCN(C)CC3)cc2)oc2ccccc12	none (no result: AI-2 QS modul, T cruzi inh, HIF activator)
O=C(C[C@H]1CC[C@@H](NS(=O)(=O)c2ccc(F)cc2)[C@H](CO)O1)NC1CCC1	ARNT TACC3 PPI 30 (no result: AI-2 QS modul, T cruzi inh, HIF activator)
CN(C)c1ccc2c(c1)[C@@H]1C[C@@H](CC(=O)NCCc3ccccc3)O[C@H](CO)[C@@H]1O2	none (no result: AI-2 QS modul, T cruzi inh, HIF activator)
Cc1ccc(Nc2nc(CSc3nnc(-c4ccncc4)n3C)cs2)cc1	HIF activator 258
Clc1cccc(Nc2nc(-c3ccncc3)cs2)c1	T cruzi inh 66
c1ccc(-n2ncc3c(NCc4ccco4)ncnc32)cc1	HIF activator 9.5
CCOC(=O)C1CCCN(Cc2nc(N)nc(Nc3ccccc3)n2)C1 (centres undefined)	ARNT TACC3 PPI 47.7
C/C(=N\NC(=O)COc1ccccc1-c1ccccc1)c1ccccn1	ARNT TACC3 PPI 8.8, T cruzi inh 71
Nc1nc(N)c2cc(Sc3ccc4ccccc4c3)ccc2n1	T cruzi inh 58 (no result: ARNT TACC3 PPI)
COc1ccc(C=Nc2cccnc2N)cc1	ARNT TACC3 PPI 28
CC(=O)OCCNc1cc(SCc2ccco2)c2nonc2c1[N+](=O)[O-]	none

Source: PubChem (Broad Institute)
